Active and inactive are the calls of the source. The calls are words filed in the database; no cut-off is given here.
Tests used:
PC-12 [1] = experiment: Neuroprotective activity against 6-OHDA-induced cell damage in rat PC12 cells assessed as cell viability at 20 uM after 24 hrs by MTT assay (reference value: 45.23 +/- 4.37 %); assay type: functional; conditions: read-out: Activity
PC-12 [2] = experiment: Protection against 6-OHDA-induced oxidative damage in rat PC12 cells assessed as intracellular ROS level by measuring mean fluorescence intensity at 5 uM pretreated with compound followed by 6-OHDA stimulation by DCFH-DA staining based flow cytometry (reference value: 26327.34); assay type: functional
PC-12 [3] = experiment: Protection against H2O2-induced mitochondrial dysfunction in rat PC12 cells assessed as change in mitochondrial membrane potential at 10 uM pretreated with compound followed by H2O2 addition by JC-1 staining based flow cytometry (reference value: 78.7 %); assay type: functional
Procedure, shortened: (§1)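 Mitochondrial membrane potential in PC12 cells pretreated with compound (5, 10, 20 μM), then exposed to H₂O₂ (200 μM) or 6-OHDA (150 μM). JC-1 staining, red-to-green fluorescence shift read by flow cytometry. Mean ± SD, n = 3.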

PC-12 [4] = experiment: Protection against H2O2-induced mitochondrial dysfunction in rat PC12 cells assessed as change in mitochondrial membrane potential loss at 20 uM pretreated with compound followed by H2O2 addition by JC-1 staining based flow cytometry (reference value: 21.3 %); assay type: functional; procedure, shortened: as §1
PC-12 [5] = experiment: Protection against 6-OHDA-induced mitochondrial dysfunction in rat PC12 cells assessed as change in mitochondrial membrane potential at 20 uM pretreated with compound followed by 6-OHDA addition by JC-1 staining based flow cytometry (reference value: 73.2 %); assay type: functional; procedure, shortened: as §1
PC-12 [6] = experiment: Protection against 6-OHDA-induced mitochondrial dysfunction in rat PC12 cells assessed as change in mitochondrial membrane potential loss at 10 uM pretreated with compound followed by 6-OHDA addition by JC-1 staining based flow cytometry (reference value: 26.8 %); assay type: functional; procedure, shortened: as §1
PC-12 [7] = experiment: Protection against H2O2-induced apoptosis in rat PC12 cells assessed as late apoptotic cells at 5 uM incubated for 24 hrs by annexin V FITC/propidium iodide staining based flow cytometry (reference value: 16.2 %); assay type: functional
PC-12 [8] = experiment: Protection against H2O2-induced apoptosis in rat PC12 cells assessed as early apoptotic cells at 20 uM incubated for 24 hrs by annexin V FITC/propidium iodide staining based flow cytometry (reference value: 3.9 %); assay type: functional
PC-12 [9] = experiment: Protection against 6-OHDA-induced apoptosis in rat PC12 cells assessed as early apoptotic cells at 10 uM incubated for 24 hrs by annexin V FITC/propidium iodide staining based flow cytometry (reference value: 19.2 %); assay type: functional
PC-12 [10] = experiment: Protection against 6-OHDA-induced apoptosis in rat PC12 cells assessed as late apoptotic cells at 10 uM incubated for 24 hrs by annexin V FITC/propidium iodide staining based flow cytometry (reference value: 7.6 %); assay type: functional
PC-12 [11] = experiment: Protection against 6-OHDA-induced apoptosis in rat PC12 cells assessed as viable cells at 20 uM incubated for 24 hrs by annexin V FITC/propidium iodide staining based flow cytometry (reference value: 72.0 %); assay type: functional; conditions: read-out: Activity
PC-12 [12] = experiment: Protection against 6-OHDA-induced apoptosis in rat PC12 cells assessed as late apoptotic cells at 20 uM incubated for 24 hrs by annexin V FITC/propidium iodide staining based flow cytometry (reference value: 7.6 %); assay type: functional
PC-12 [13] = experiment: Prevention of H2O2-induced calcium overload in rat PC12 cells assessed as reduction in intracellular free calcium by measuring mean fluorescence intensity at 5 uM pretreated with compound followed by H2O2 addition measured after 24 hrs by Fluo-3AM based fluorescence assay (reference value: 17791.36%); assay type: functional
[14] = biological target: T1, Nuclear factor erythroid 2-related factor 2 (Rattus norvegicus) (UniProt O54968); experiment: Activation of Nrf2 in rat PC12 cells assessed as increase in GCLM protein level at 20 uM after 12 hrs by Western blot analysis; assay type: cell-based; conditions: PC-12, filed as activator
T1 sequence (whole entry): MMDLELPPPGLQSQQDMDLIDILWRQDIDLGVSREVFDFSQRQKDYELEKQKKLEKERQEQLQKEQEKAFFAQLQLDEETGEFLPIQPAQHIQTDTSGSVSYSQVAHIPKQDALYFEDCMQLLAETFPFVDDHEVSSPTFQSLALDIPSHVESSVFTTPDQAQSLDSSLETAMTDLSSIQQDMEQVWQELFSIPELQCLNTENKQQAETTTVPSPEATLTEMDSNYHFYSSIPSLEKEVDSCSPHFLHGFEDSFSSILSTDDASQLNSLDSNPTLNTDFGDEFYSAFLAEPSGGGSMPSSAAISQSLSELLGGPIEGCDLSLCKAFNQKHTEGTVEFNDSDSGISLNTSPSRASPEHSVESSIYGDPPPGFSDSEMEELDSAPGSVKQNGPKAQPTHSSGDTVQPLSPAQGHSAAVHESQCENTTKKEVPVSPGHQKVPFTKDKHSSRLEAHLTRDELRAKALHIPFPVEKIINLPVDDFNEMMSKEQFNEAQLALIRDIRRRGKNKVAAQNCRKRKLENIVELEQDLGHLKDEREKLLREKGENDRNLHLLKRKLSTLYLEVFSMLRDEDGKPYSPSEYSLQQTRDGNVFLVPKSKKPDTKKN

[15] = Antioxidant activity assessed as DPPH radical scavenging activity; assay type: functional
[16] = biological target: T1, Nuclear factor erythroid 2-related factor 2 (Rattus norvegicus); experiment: Induction of Nrf2 translocation from cytoplasm to nucleus in rat PC12 cells at 20 uM after 6 hrs by Western blot analysis; assay type: cell-based; conditions: PC-12, filed as activator
Procedure, shortened: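 PC12 cells given compound; nuclear and cytoplasmic fractions probed for Nrf2 by Western blot across a time course up to and beyond 6 h.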

PC-12 [17] = experiment: Neuroprotective activity against H2O2-induced cell death in rat PC12 cells at 20 uM preincubated for 30 mins in presence of brusatol followed by H2O2 stimulation and measured after 24 hrs by MTT assay; assay type: functional, cell-based; conditions: time 24.5 hrs
Procedure, shortened: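 PC12 cells incubated 30 min with compound (20 μM) plus brusatol (10 nM) or ZnPP (10 nM), then insult for 24 h (H₂O₂ stated as 150 μM); viability by MTT.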

PC-12 [18] = experiment: Neuroprotective activity against 6-OHDA-induced cell death in rat PC12 cells assessed as cell viability at 20 uM preincubated for 30 mins in presence of ZNPP […] and measured after 24 hrs by MTT assay; assay type: functional, cell-based; conditions: time 24.5 hrs
BV-2 [19] = experiment: Antiinflammatory activity in mouse BV2 cells transfected with Nrf2 siRNA assessed as reduction in LPS-induced NO production at 20 uM pretreated with compound followed by LPS stimulation for 18 hrs
BV-2 [20] = experiment: Antiinflammatory activity in mouse BV2 cells transfected with Nrf2 siRNA assessed as inhibition of LPS-induced IL-6 production at 20 uM pretreated with compound followed by LPS stimulation for 18 hrs

SMILES: CCN(C)C(=O)N1CCN(C(=O)/C=C/c2ccc(F)cc2)C1=O
- viability at 20 µM (PC-12 [1]): 75.4%
- Flu intensity (PC-12 [2]): 18168.07
- Activity (PC-12 [3]): 90.2%
- Activity (PC-12 [4]): 7.2%
- Activity (PC-12 [5]): 89.3%
- Activity (PC-12 [6]): 16.3%
- Activity (PC-12 [7]): 9.9%
- Activity (PC-12 [8]): 2.3%
- Activity (PC-12 [9]): 7.4%
- Activity (PC-12 [10]): 6.3%
- viability at 20 µM (PC-12 [11]): 89%
- Activity (PC-12 [12]): 5%
- Flu intensity (PC-12 [13]): 8721.73
- Activity [14]: Active
- Activity [15]: inactive
- Activity [16]: Active
- Activity (PC-12 [17]): inactive
- Activity (PC-12 [18]): inactive
- Activity (BV-2 [19]): inactive
- Activity (BV-2 [20]): inactive
